This is an account of results in ChEMBL document CHEMBL1149664, “Anthranilamide inhibitors of factor Xa” (2007).

Test [1] concerns the target Prothrombin (Homo sapiens) (UniProt P00734). The experiment in a line: Inhibition of human factor 2a. In short, it runs like this: (§1)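 Values are reported as an apparent association constant (Kassoc) between enzyme and inhibitor, in 10^6 L/mol.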
Test [2] has as its target Coagulation factor X (Homo sapiens) (UniProt P00742). Briefly: Inhibition of human factor 10a. In short, it runs like this: as §1
The subject of test [3] is Plasma. The experiment in a line: Anticoagulant potency in human citreated plasma assessed as concentration required to double prothrombin time. Type of test: functional.
Test [4] deals with Plasma. Briefly: Anticoagulant potency in human citreated plasma assessed as concentration required to double activated partial thromboplastin time. Type of test: functional.

Coagulation factor X (Homo sapiens), sequence (P00742 41-179 limits assumed): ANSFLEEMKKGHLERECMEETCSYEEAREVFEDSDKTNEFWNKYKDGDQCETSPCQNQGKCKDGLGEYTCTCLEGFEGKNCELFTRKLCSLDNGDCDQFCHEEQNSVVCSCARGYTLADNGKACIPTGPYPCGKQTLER
Coagulation factor X (Homo sapiens), sequence (P00742 235-488 limits assumed): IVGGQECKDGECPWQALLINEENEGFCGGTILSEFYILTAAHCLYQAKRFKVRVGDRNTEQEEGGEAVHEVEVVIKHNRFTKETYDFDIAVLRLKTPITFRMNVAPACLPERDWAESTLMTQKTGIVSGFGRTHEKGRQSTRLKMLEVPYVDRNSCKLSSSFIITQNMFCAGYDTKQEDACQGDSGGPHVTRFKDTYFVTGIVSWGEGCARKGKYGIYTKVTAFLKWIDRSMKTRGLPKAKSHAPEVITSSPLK

As for `CN(C)CC(=O)N1CCC(Oc2cc(C(C)(C)C)ccc2C(=O)Nc2ccccc2C(=O)Nc2ccc(Cl)cn2)CC1`, the results for the Kapp in test [1] and in test [2] were 60 10^6L/mol and 176 10^6L/mol, respectively.
As for `CC(C)(C)c1ccc(C(=O)Nc2ccccc2C(=O)Nc2ccc(Cl)cn2)c(OC2CCN(Cc3ccccc3)CC2)c1`, the Kapp in test [1] is 20 10^6L/mol; in test [2], 488 10^6L/mol. The Activity in the test on Plasma [3] stood at 44.6 µM; with Plasma [4], 28.1 µM.
As to `CC(C)(C)c1ccc(C(=O)Nc2ccccc2C(=O)Nc2ccc(Cl)cn2)c(OC2CCN(C(=O)Cn3cnnn3)CC2)c1`, the figures for the Kapp in test [1] and in test [2] were 134 10^6L/mol and 448 10^6L/mol, respectively. Besides, the figures for the Activity with Plasma [3] and with Plasma [4] were 10 µM and 8 µM, respectively.
For `CC(C)(C)c1ccc(C(=O)Nc2ccccc2C(=O)Nc2ccc(Cl)cn2)c(OC2CCNCC2)c1`, the Kapp is 114 10^6L/mol in test [1] and 1110 10^6L/mol in test [2]. Moreover, the Activity in the test on Plasma [3] was determined as 0.88 µM; with Plasma [4] it was 0.85 µM.
Taken in the same sequence, the figures for `CC(C)(C)c1ccc(C(=O)Nc2ccccc2C(=O)Nc2ccc(Cl)cn2)c(OC2CCN(Cc3ccccc3C(=O)O)CC2)c1` were 72 10^6L/mol, 1160 10^6L/mol, 1 µM and 0.57 µM.
The matching figures for `CC(C)(C)c1ccc(C(=O)Nc2ccccc2C(=O)Nc2ccc(Cl)cn2)c(OCCCN)c1`: 152 10^6L/mol, 1440 10^6L/mol, 0.79 µM and 0.85 µM.
`CN1CCN(c2ccc(C(=O)Nc3ccccc3C(=O)Nc3ccc(Cl)cn3)c(OCCCN)c2)CC1`: the Kapp was 2 10^6L/mol in test [1] and 82 10^6L/mol in test [2].
Take `CC(C)(C)OC(=O)NCCCOc1cc(C(C)(C)C)ccc1C(=O)Nc1ccccc1C(=O)Nc1ccc(Cl)cn1`: the Kapp was 0.2 10^6L/mol in test [1] and 54 10^6L/mol in test [2]. Besides, the Activity in the test with Plasma [3] and in the test with Plasma [4] was >70 µM throughout.
`NCCCOc1cc(N2CCCCC2)ccc1C(=O)Nc1ccccc1C(=O)Nc1ccc(Cl)cn1`: the Kapp was 17 10^6L/mol in test [1] and 323 10^6L/mol in test [2]. Besides, the values for the Activity with Plasma [3] and in the test on Plasma [4] were 0.93 µM and 1 µM, respectively.
The matching figures for `CC(C)(C)c1ccc(C(=O)Nc2ccccc2C(=O)Nc2ccc(Cl)cn2)c(OCC2CCCCN2)c1` (stereo not drawn): 67 10^6L/mol, 219 10^6L/mol, 1.4 µM and 1.4 µM.
The matching figures for `CC(C)(CNC(=O)OC(C)(C)C)COc1cc(C(C)(C)C)ccc1C(=O)Nc1ccccc1C(=O)Nc1ccc(Cl)cn1`: 0.14 10^6L/mol, 2.9 10^6L/mol, >70 µM and >70 µM.
Taken in the same sequence, the figures for `CC(C)(C)c1ccc(C(=O)Nc2ccccc2C(=O)Nc2ccc(Cl)cn2)c(OC2CCN(Cc3ccsc3)CC2)c1` were 23 10^6L/mol, 450 10^6L/mol, 20 µM and 14.8 µM.
`CC(C)(C)c1ccc(C(=O)Nc2ccccc2C(=O)Nc2ccc(Cl)cn2)c(OC2CCN(C(=O)Nc3ccccc3F)CC2)c1`: the figures for the Kapp in test [1] and in test [2] were 27 10^6L/mol and 307 10^6L/mol, respectively. Besides, the Activity with Plasma [3] turned out to be 30.2 µM; with Plasma [4], 21.5 µM.
On to `CN(C)CCCNC(=S)N1CCC(Oc2cc(C(C)(C)C)ccc2C(=O)Nc2ccccc2C(=O)Nc2ccc(Cl)cn2)CC1`, for which the Kapp is 145 10^6L/mol in test [1] and 170 10^6L/mol in test [2]. Also, the Activity in the test with Plasma [3] and in the test with Plasma [4] was 2.9 µM throughout.
As to `COCCN1CCC(Oc2cc(C(C)(C)C)ccc2C(=O)Nc2ccccc2C(=O)Nc2ccc(Cl)cn2)CC1`, the Kapp is 24 10^6L/mol in test [1] and 3080 10^6L/mol in test [2]. The Activity with Plasma [3] and with Plasma [4] was 2.1 µM each time.
For the compound `CC(C)(C)c1ccc(C(=O)Nc2ccccc2C(=O)Nc2ccc(Cl)cn2)c(OC2CCN(C(=S)NCc3cccnc3)CC2)c1`, the Kapp in test [1] is 34 10^6L/mol; in test [2], 733 10^6L/mol. Further, the results for the Activity in the test on Plasma [3] and with Plasma [4] were 21.8 µM and 13.4 µM, respectively.
Regarding `NCCCOc1cc(N2CC[C@@H](N)C2)ccc1C(=O)Nc1ccccc1C(=O)Nc1ccc(Cl)cn1`, the Kapp in test [1] is 7.3 10^6L/mol; in test [2], 874 10^6L/mol. In addition, the Activity with Plasma [3] amounted to 0.45 µM; with Plasma [4], 0.4 µM.
For the compound `COc1ccc(NC(=O)c2ccccc2NC(=O)c2ccc(C(C)C)cc2)cc1`, in test [2], the Kapp is 7 10^6L/mol.
For the compound `CC(C)(C)c1ccc(C(=O)Nc2ccccc2C(=O)Nc2ccc(Cl)cn2)c(O)c1`, the figures for the Kapp in test [1] and in test [2] were 0.02 10^6L/mol and 23 10^6L/mol, respectively. The Activity in the test with Plasma [3] and in the test with Plasma [4] was >100 µM in each case.
`CC(C)(C)c1ccc(C(=O)Nc2ccccc2C(=O)Nc2ccc(Cl)cn2)cc1`: in test [2], the Kapp was 42 10^6L/mol.
For `NCCCOc1cc(N2CCCCCC2)ccc1C(=O)Nc1ccccc1C(=O)Nc1ccc(Cl)cn1`, the Kapp is 25 10^6L/mol in test [1] and 130 10^6L/mol in test [2]. Also, the Activity with Plasma [3] was 2.7 µM; in the test on Plasma [4], 3.1 µM.
Taken in the same sequence, the figures for `Cn1nccc1C(=O)N1CCC(Oc2cc(C(C)(C)C)ccc2C(=O)Nc2ccccc2C(=O)Nc2ccc(Cl)cn2)CC1` were 21 10^6L/mol, 513 10^6L/mol, 7.6 µM and 5.7 µM.
For `CC(C)(C)c1ccc(C(=O)Nc2ccccc2C(=O)Nc2ccc(Cl)cn2)c(OC2CCN(CC3CC3)CC2)c1`, the Kapp in test [1] is 37 10^6L/mol; in test [2], 1370 10^6L/mol. The Activity in the test with Plasma [3] was found to be 2.5 µM; in the test with Plasma [4] it was 2.4 µM.
`COc1ccc(C(=O)Nc2ccccc2C(=O)Nc2ccc(C(C)(C)C)cc2)cc1`: the Kapp in test [2] was 0.03 10^6L/mol.
Still for that read-out and setting: the same measure for `CC(C)(C)c1ccc(C(=O)Nc2ccccc2C(=O)Nc2ccc(Cl)cc2)cc1`: 0.5 10^6L/mol.
As for `CC(C)(C)OC(=O)N1CCCCC1COc1cc(C(C)(C)C)ccc1C(=O)Nc1ccccc1C(=O)Nc1ccc(Cl)cn1` (stereo not drawn), the Kapp in test [1] is 3.9 10^6L/mol; in test [2] it was 3.1 10^6L/mol. Moreover, the Activity in the test on Plasma [3] and with Plasma [4] was >70 µM throughout.
Take `CC(C)(C)c1ccc(C(=O)Nc2ccccc2C(=O)Nc2ccc(Cl)cn2)c(OC2CCN(C(=O)CCC(=O)O)CC2)c1`: the values for the Kapp in test [1] and in test [2] were 4 10^6L/mol and 714 10^6L/mol, respectively. The results for the Activity with Plasma [3] and in the test with Plasma [4] were 5.3 µM and 6.1 µM, respectively.
Consider `COc1ccc(NC(=O)c2ccccc2NC(=O)c2ccc(OC)cc2)cc1`, for which the Kapp in test [2] is 1 10^6L/mol.
Consider `NCCCOc1cc(N2CCOCC2)ccc1C(=O)Nc1ccccc1C(=O)Nc1ccc(Cl)cn1`, for which the Kapp was 5.8 10^6L/mol in test [1] and 516 10^6L/mol in test [2]. Besides, the results for the Activity in the test on Plasma [3] and in the test on Plasma [4] were 0.34 µM and 0.26 µM, respectively.
Taken in the same sequence, the figures for `CCCN1CCC(Oc2cc(C(C)(C)C)ccc2C(=O)Nc2ccccc2C(=O)Nc2ccc(Cl)cn2)CC1` were 30 10^6L/mol, 1940 10^6L/mol, 3.3 µM and 3.1 µM.
As for `CN1CCC(Oc2cc(C(C)(C)C)ccc2C(=O)Nc2ccccc2C(=O)Nc2ccc(Cl)cn2)CC1`, the Kapp in test [1] is 61 10^6L/mol; in test [2] it was 1630 10^6L/mol. The Activity in the test on Plasma [3] was 1.1 µM; with Plasma [4] it was 0.93 µM.
Taken in the same sequence, the figures for `CC(C)(CN)COc1cc(C(C)(C)C)ccc1C(=O)Nc1ccccc1C(=O)Nc1ccc(Cl)cn1` were 1100 10^6L/mol, 76 10^6L/mol, 1.6 µM and 2 µM.
`CC(C)(C)c1ccc(C(=O)Nc2ccccc2C(=O)Nc2ccc(Cl)cn2)c(OC2CCN(Cc3ncc[nH]3)CC2)c1`: the values for the Kapp in test [1] and in test [2] were 54 10^6L/mol and 2160 10^6L/mol, respectively. Also, the Activity came out at 2.6 µM with Plasma [3] and 1.8 µM with Plasma [4].
For `COc1ccc(NC(=O)c2ccccc2NC(=O)c2ccc(C(C)(C)C)cc2)cc1`, the Kapp in test [2] is 5 10^6L/mol.
Regarding `NCCCOc1cc(N2CCSCC2)ccc1C(=O)Nc1ccccc1C(=O)Nc1ccc(Cl)cn1`, the figures for the Kapp in test [1] and in test [2] were 17 10^6L/mol and 709 10^6L/mol, respectively. Further, the Activity was found to be 0.61 µM with Plasma [3] and 0.69 µM in the test with Plasma [4].
On to `CN1CCCN(c2ccc(C(=O)Nc3ccccc3C(=O)Nc3ccc(Cl)cn3)c(OCCCN)c2)CC1`, for which the figures for the Kapp in test [1] and in test [2] were 24 10^6L/mol and 8970 10^6L/mol, respectively. Besides, the Activity in the test on Plasma [4] came to 0.1 µM.
Turning to `CC(C)N1CCC(Oc2cc(C(C)(C)C)ccc2C(=O)Nc2ccccc2C(=O)Nc2ccc(Cl)cn2)CC1`, the Kapp was 25 10^6L/mol in test [1] and 3440 10^6L/mol in test [2]. Besides, the Activity is 1.8 µM with Plasma [3] and 1.2 µM in the test with Plasma [4].
Take `NCCCOc1cc(N2CCCC2)ccc1C(=O)Nc1ccccc1C(=O)Nc1ccc(Cl)cn1`: the Kapp in test [1] is 40 10^6L/mol; in test [2] it was 3010 10^6L/mol. In addition, the Activity in the test with Plasma [3] and with Plasma [4] was 0.41 µM each time.
With `CC(C)(C)OC(=O)N1CCC(Oc2cc(C(C)(C)C)ccc2C(=O)Nc2ccccc2C(=O)Nc2ccc(Cl)cn2)CC1`, the Kapp in test [1] is 6 10^6L/mol; in test [2], 69 10^6L/mol. The Activity in the test with Plasma [3] came to 64 µM; with Plasma [4] it was 55 µM.
